Measurements pooled from the literature.
P2RY14: P2Y purinoceptor 14 (P2RY14, Homo sapiens, UniProt Q15391)
IRAK4: Interleukin-1 receptor-associated kinase 4 (IRAK4, Homo sapiens, UniProt Q9NWZ3)
TGFBR1: TGF-beta receptor type-1 (TGFBR1, Homo sapiens, UniProt P36897)

| Compound | target | test | IC50 [µM] |
| --- | --- | --- | --- |
| O=C(O)c1cc(-c2ccc(-n3nncc3CCOP(=O)(O)O)cc2)c2ccc(-c3ccc(C(F)(F)F)cc3)cc2c1 | P2RY14 | ligand displacement in cells, flow cytometry | 0.157 |
| CNC(=O)c1ccccc1Nc1nc(Nc2ccc(CO)cc2)ncc1C1CC1 | IRAK4 | enzyme activity, inhibitor, radiometric | 0.003 |
| Oc1ccccc1-c1n[nH]cc1-c1ccnc2ccccc12 | TGFBR1 | enzyme activity, inhibitor, radiometric | 7.4 |
| OCc1ccc(Nc2ncc(Cl)c(Nc3ccccc3-c3ncc[nH]3)n2)cc1 | IRAK4 | enzyme activity, inhibitor, radiometric | 0.0849 |
| O=C(COc1ccccc1)N[C@@H](Cc1c[nH]c2ccccc12)C(=O)O | P2RY14 | cAMP, antagonist | 0.0189 |
| CNS(=O)(=O)c1ccccc1Nc1nc(Nc2ccc(CO)nc2)ncc1Cl | IRAK4 | enzyme activity, inhibitor, radiometric | 0.0126 |
| Cc1ccc(OCC(=O)N[C@@H](Cc2c[nH]c3ccccc23)C(=O)OC(C)C)cc1 | P2RY14 | cAMP, antagonist | 0.0012 |
| CNC(=O)c1ccccc1Nc1nc(Nc2ccc(CO)nc2)ncc1Cl | IRAK4 | enzyme activity, inhibitor, radiometric | 0.0208 |
| O=C(N[C@@H](Cc1c[nH]c2ccccc12)C(=O)O)c1ccco1 | P2RY14 | cAMP, antagonist | 0.0234 |
| Cn1cc(-c2ccnc3ccccc23)c(-c2ccccn2)n1 | TGFBR1 | enzyme activity, inhibitor, radiometric | 0.75 |
| CS(=O)(=NC#N)c1ccccc1Nc1nc(Nc2ccc(CO)nc2)ncc1Cl (stereo not shown) | IRAK4 | enzyme activity, inhibitor, radiometric | 0.0189 |
| Cn1ccc(-c2ccc(-c3cc(C(=O)O)cc4cc(-c5ccc(C(F)(F)F)cc5)ccc34)cc2)n1 | P2RY14 | ligand displacement in cells, flow cytometry | 0.0355 |
| CC(C)OC(=O)[C@H](Cc1c[nH]c2ccccc12)NC(=O)c1ccc2nccnc2c1 | P2RY14 | cAMP, antagonist | 0.0098 |
| CS(=O)(=NC#N)c1ccccc1Nc1nc(Nc2ccnc(CO)c2)ncc1Cl (stereo not shown) | IRAK4 | enzyme activity, inhibitor, radiometric | 0.0286 |
| Nc1ncnc2c1ncn2[C@@H]1O[C@H](CSCC[C@H](N)C(=O)O)[C@@H](O)[C@H]1O | Histone-lysine N-methyltransferase, H3 lysine-36 specific (NSD1, Homo sapiens, UniProt Q96L73) | enzyme activity, inhibitor | 6.26 |
| O=C(NO)c1ccc(Cn2cnc3c(Nc4ccc(Cl)cc4)ncnc32)cc1 | Histone deacetylase 3 (HDAC3, Homo sapiens, UniProt O15379) | enzyme activity, inhibitor, fluorescence | 0.0151 |
| CNC(=O)c1ccccc1Nc1nc(Nc2ccc(CO)cc2)ncc1Cl | IRAK4 | enzyme activity, inhibitor, radiometric | 0.00249 |
| COc1ccc(OCC(=O)N[C@@H](Cc2c[nH]c3ccccc23)C(=O)OC(C)C)cc1 | P2RY14 | cAMP, antagonist | 0.0156 |
| CNC(=O)c1ccccc1Nc1nc(Nc2ccc(CO)cc2)ncc1C#N | IRAK4 | enzyme activity, inhibitor, radiometric | 0.108 |
| O=C(O)c1cc(-c2ccc(-n3ccnn3)cc2)c2ccc(-c3ccc(C(F)(F)F)cc3)cc2c1 | P2RY14 | ligand displacement in cells, flow cytometry | 0.0244 |
| C=CCn1c(=O)c2cnc(Nc3ccc(N4CCN(C)CC4)cc3)nc2n1-c1ccc2c(n1)[C@@](O)(CC)CC2 | Cytochrome P450 2D6 (CYP2D6, Homo sapiens, UniProt P10635) | enzyme activity, inhibitor | 50 |
| O=C(O)c1cc(-c2ccc(-c3ccc(Cl)s3)cc2)c2ccc(-c3ccc(C(F)(F)F)cc3)cc2c1 | P2RY14 | ligand displacement in cells, flow cytometry | 2.04 |
| C=CCC1c2ccc(OC)c(OC)c2CN2CCc3cc4c(cc3C12)OCO4 (stereo not shown) | P2X purinoceptor 7 (P2RX7, Homo sapiens, UniProt Q99572) | ion current, patch clamp | 0.47 |
| O=C(O)c1cc(-c2ccc(-c3ccncc3)cc2)c2ccc(-c3ccc(C(F)(F)F)cc3)cc2c1 | P2RY14 | ligand displacement in cells, flow cytometry | 0.0408 |
| COC(=O)/C=C/c1ccc(OCCN(C)c2ccccc2)cc1 | Fatty acid CoA ligase Acsl3 (ACSL3, Homo sapiens, UniProt O95573) | enzyme activity, inhibitor | > 50 |
